From article PMC12138345 (RSC Advances, 2025)
Structures can show the parent of a compound that is named as a salt. Where two headings read alike, the source gives them in different places.

Legend:
CtPilB = biological target: T1, CtPilB (Chloracidobacterium thermophilum, UniProt G2LDI3); test: CtPilB ATPase malachite green assay; assay type: biochemical; conditions: for inhibition at 3 µM: read-out: % Inhib. 3 μM; for inhibition at 30 µM: read-out: % Inhib. 30 μM
T1 sequence (G2LDI3 140-614): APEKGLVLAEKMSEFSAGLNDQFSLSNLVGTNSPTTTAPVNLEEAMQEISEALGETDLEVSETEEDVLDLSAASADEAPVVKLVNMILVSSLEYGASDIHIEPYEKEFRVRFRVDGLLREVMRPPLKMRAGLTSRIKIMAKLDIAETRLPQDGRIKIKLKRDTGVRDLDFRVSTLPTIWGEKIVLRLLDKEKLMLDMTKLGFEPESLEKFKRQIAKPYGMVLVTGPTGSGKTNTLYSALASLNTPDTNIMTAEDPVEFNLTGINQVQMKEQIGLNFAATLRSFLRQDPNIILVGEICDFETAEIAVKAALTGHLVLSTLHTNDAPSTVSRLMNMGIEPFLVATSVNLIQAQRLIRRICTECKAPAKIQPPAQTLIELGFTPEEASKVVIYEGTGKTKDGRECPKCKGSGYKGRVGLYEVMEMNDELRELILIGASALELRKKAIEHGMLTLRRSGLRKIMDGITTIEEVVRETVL
Method in brief: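 N-terminally truncated CtPilB hexamer (lacking residues 1–139, purified), 3.3 nM, with 1 mM ATP, 2% DMSO and test compound, 54 °C, 30 min. Quenched with 30% TCA; phosphate detected by malachite green/ammonium molybdate, absorbance at 620 nm, room temperature. Screen at 3 and 30 μM with benserazide as benchmark; IC50 from concentration–response fits.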

apyrase = test: Apyrase ATPase selectivity assay; assay type: biochemical; conditions: varying concentrations up to 64 μM; 1 mM ATP, 37 °C, 30 min; p-value > 0.05
Method in brief: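 Commercial apyrase (6.7 × 10−7 U μl−1) with 1 mM ATP in 20 mM MES, 50 mM NaCl, 5 mM CaCl2, 1 mM DTT, 2% DMSO, test compound up to 64 μM, 37 °C, 30 min. Stopped with 30% TCA; released phosphate measured by malachite green assay. Biological experiments run in duplicate; concentrations compared statistically.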

Row | Compound | inhibition at 3 µM (CtPilB) | inhibition at 30 µM (CtPilB) | also measured
1 | N[C@H](CO)C(=O)NNCc1ccccc1O [7a, (R)-2-Amino-3-hydroxy-N′-(2-hydroxybenzyl)propanehydrazide hydrochloride] |  | 32 ± 4% | 
2 | N[C@H](CO)C(=O)NNCc1cccc(O)c1O [7d, (R)-2-Amino-N′-(2,3-dihydroxybenzyl)-3-hydroxypropanehydrazide hydrochloride] | 19 ± 12% | 78.2 ± 4% | 
3 | N[C@H](CO)C(=O)NNCc1ccc(O)cc1O [7e, (R)-2-Amino-N′-(2,4-dihydroxybenzyl)-3-hydroxypropanehydrazide hydrochloride] |  | 40 ± 2% | 
4 | N[C@H](CO)C(=O)NNCc1cc(O)ccc1O [7f, (R)-2-Amino-N′-(2,5-dihydroxybenzyl)-3-hydroxypropanehydrazide hydrochloride] |  | 45 ± 6% | 
5 | N[C@H](CO)C(=O)NNCc1c(O)cccc1O [7g, (R)-2-Amino-N′-(2,6-dihydroxybenzyl)-3-hydroxypropanehydrazide hydrochloride] | 32 ± 12% | 74 ± 5% | 
6 | COc1ccc(/C=N/NC(=O)[C@H](N)CO)c(OC)c1OC.Cl [8l, (R,E)-2-Amino-3-hydroxy-N′-(2,3,4-trimethoxybenzylidene)propanehydrazide hydrochloride] |  |  | Activity against PilB (in words) (CtPilB; screen at 3 and 30 μM): essentially had no activity
7 | NC(CO)C(=O)NNCc1ccc(O)c(O)c1O (stereo not shown) [Benserazide, reference compound] | 34 ± 10% | 80 ± 8% | Inhibition of apyrase ATPase activity (apyrase): no significant difference; IC50 (CtPilB): 3680 nM
8 | NNC(=O)[C@@H](N)CO [compound 4, (S)-2-Amino-3-hydroxypropanehydrazide dihydrochloride] |  | 27 ± 19% | 

Now from value to molecule, other results behind:

Row | inhibition at 3 µM (CtPilB) | inhibition at 30 µM (CtPilB) | Compound | also measured
9 | 40 ± 26% | 80 ± 16% | N[C@H](CO)C(=O)N/N=C/c1cc(O)ccc1O (mixture of isomers) [8f, (R,E)-2-Amino-N′-(2,5-dihydroxybenzylidene)-3-hydroxypropanehydrazide hydrochloride] | 
10 |  | 23 ± 21% | N[C@H](CO)C(=O)N/N=C/c1ccccc1O [8a, (R,E)-2-Amino-3-hydroxy-N′-(2-hydroxybenzylidene)propanehydrazide hydrochloride] | 
11 |  | 18 ± 9% | N[C@H](CO)C(=O)N/N=C/c1cccc(O)c1 [8b, (R,E)-2-Amino-3-hydroxy-N′-(3-hydroxybenzylidene)propanehydrazide hydrochloride] | 
12 |  | 2 ± 3% | N[C@H](CO)C(=O)N/N=C/c1ccc(O)cc1 [8c, (R,E)-2-Amino-3-hydroxy-N′-(4-hydroxybenzylidene)propanehydrazide hydrochloride] | 
13 |  | 84 ± 4% | N[C@H](CO)C(=O)N/N=C/c1cccc(O)c1O [8d, (R,E)-2-Amino-N′-(2,3-dihydroxybenzylidene)-3-hydroxypropanehydrazide hydrochloride] | 
14 |  | 69 ± 10% | N[C@H](CO)C(=O)N/N=C/c1ccc(O)cc1O [8e, (R,E)-2-Amino-N′-(2,4-dihydroxybenzylidene)-3-hydroxypropanehydrazide hydrochloride] | 
15 | 65 ± 5% | 86 ± 3% | N[C@H](CO)C(=O)N/N=C/c1c(O)cccc1O [8g, (R,E)-2-Amino-N′-(2,6-dihydroxybenzylidene)-3-hydroxypropanehydrazide hydrochloride] | IC50 (CtPilB; dose–response 0.01–50 μM, benserazide as control): 1320 nM
16 |  | 67 ± 4% | COc1cccc(O)c1/C=N/NC(=O)[C@H](N)CO [8h, (R,E)-2-Amino-3-hydroxy-N′-(2-hydroxy-6-methoxybenzylidene)propanehydrazide hydrochloride] | 
17 |  | 14 ± 4% | N[C@H](CO)C(=O)N/N=C/c1ccc(O)c(O)c1 [8i, (R,E)-2-Amino-N′-(3,4-dihydroxybenzylidene)-3-hydroxypropanehydrazide hydrochloride] | 
18 | 35 ± 9% | 84 ± 2% | N[C@H](CO)C(=O)N/N=C/c1ccc(O)c(O)c1O [8j, (R,E)-2-Amino-3-hydroxy-N′-(2,3,4-trihydroxybenzylidene)propanehydrazide hydrochloride] | 
19 | 71 ± 4% | 91 ± 8% | Cl.N[C@H](CO)C(=O)N/N=C/c1c(O)ccc(O)c1O [8k, (R,E)-2-Amino-3-hydroxy-N′-(2,3,6-trihydroxybenzylidene)propanehydrazide hydrochloride] | Inhibition of apyrase ATPase activity (apyrase): no significant difference; IC50 (CtPilB): 1060 nM
20 | 55 ± 8% | 92 ± 5% | NCC(=O)N/N=C/c1c(O)cccc1O [11a, (E)-2-Amino-N′-(2,6-dihydroxybenzylidene)acetohydrazide hydrochloride] | 
21 | 26 ± 11% | 87 ± 4% | C[C@@H](N)C(=O)N/N=C/c1c(O)cccc1O [11b, (R,E)-2-amino-N′-(2,6-dihydroxybenzylidene)propanehydrazide hydrochloride] | 
22 | 90 ± 1% | 97 ± 11% | Cl.N[C@H](CS)C(=O)N/N=C/c1c(O)cccc1O [11c, (S,E)-2-Amino-N′-(2,6-dihydroxybenzylidene)-3-mercaptopropanehydrazide hydrochloride] | Inhibition of apyrase ATPase activity (apyrase): no significant difference; IC50 (CtPilB): 580 nM; Potency relative to benserazide (CtPilB; ratio of IC50 values): 6 fold
